The source made the active and inactive calls.
How the values were obtained:
Mus musculus [1] = species: Mus musculus; assay: Antinociceptive activity in LPS-induced ICR-CD1 mouse thermal hyperalgesia model assessed as withdrawal latency for radiant heat at 1000 pmol i.t by tail flick assay; assay type: functional
Procedure, shortened: (§1)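 Male ICR-CD1 mice (17–25 g); LPS groups given LPS 1 mg/kg i.p. 24 h before testing, others untreated. Compound dissolved in 5% DMSO, diluted to <1% DMSO, given i.t. or i.c.v. in 5 µl to conscious mice. Radiant-heat tail flick, latency before and at peak time after drug, 10 s cut-off; %MPE = (test−control)/(10−control)×100. At least three groups of 8–10 mice per dose–response curve, each mouse used once.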

Mus musculus [2] = assay: Selectivity ratio of ED50 for antinociceptive activity in i.c.v dosed ICR-CD1 mouse to ED50 for i.t dosed ICR-CD1 mouse; assay type: functional
Procedure, shortened: (§2)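 Ratios compare i.c.v. with i.t. dosing, or untreated mice with LPS-pretreated mice (1 mg/kg i.p., 24 h). All mice are male ICR-CD1.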

Mus musculus [3] = species: Mus musculus; assay: Antinociceptive activity in LPS-induced ICR-CD1 mouse thermal hyperalgesia model assessed as withdrawal latency for radiant heat at 1000 pmol i.c.v by tail flick assay; assay type: functional; procedure, shortened: as §1
Mus musculus [4] = assay: Antinociceptive activity in normal ICR-CD1 mouse assessed as withdrawal latency for radiant heat at 1000 pmol, icv by tail flick assay; assay type: functional; procedure, shortened: as §1
Mus musculus [5] = species: Mus musculus; assay: Antinociceptive activity in normal ICR-CD1 mouse assessed as withdrawal latency for radiant heat at 1000 pmol, it by tail flick assay; assay type: functional; procedure, shortened: as §1
Mus musculus [6] = assay: Selectivity ratio of ED50 for antinociceptive activity in i.c.v dosed LPS-induced ICR-CD1 mouse thermal hyperalgesia model to ED50 for i.t dosed LPS-induced ICR-CD1 mouse thermal hyperalgesia model; assay type: functional; procedure, shortened: as §2
[7] = molecular target: C-C chemokine receptor type 5 (Homo sapiens) (UniProt P51681); assay: Antagonist activity at CCR5 receptor (unknown origin) expressed in HEK293 cells assessed as inhibition of CCl5-induced calcium release at 1 uM by FLIPR assay; assay type: functional, cell-based
Mus musculus [8] = assay: Antinociceptive activity in i.t dosed LPS-induced ICR-CD1 mouse thermal hyperalgesia model assessed as withdrawal latency for radiant heat by tail flick assay; assay type: functional; procedure, shortened: as §1
Mus musculus [9] = assay: Toxicity in i.t dosed ICR-CD1 mouse at ED50 after 24 hrs; assay type: organism-based; details: in vivo, icv_or_intrathecal
Procedure, shortened: (§3)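 Acute tolerance in male ICR-CD1 mice, either untreated or given LPS 1 mg/kg i.p. 24 h before testing. The ED80–90 dose is given i.t. or i.c.v. (5 µl, <1% DMSO) on day 1. The same dose is given again 24 h later to the same mouse and retested by radiant-heat tail flick (10 s cut-off, %MPE).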

Mus musculus [10] = assay: Antinociceptive activity in i.t dosed LPS-induced ICR-CD1 mouse thermal hyperalgesia model assessed as withdrawal latency for radiant heat at ED50 by tail flick assay in presence of 45 mg/kg, ip minocycline; assay type: functional, organism-based
Procedure, shortened: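 Male ICR-CD1 mice get LPS 1 mg/kg i.p. and 24 h later minocycline HCl 45 mg/kg i.p. in distilled water. Test compound is given i.t. 4 h after minocycline. Antinociception is read by radiant-heat tail flick (10 s cut-off) as %MPE. The ED50 comes from a dose–response curve, groups of n=8.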

Mus musculus [11] = assay: Antinociceptive activity in normal ICR-CD1 mouse assessed as withdrawal latency for radiant heat at 500 pmol, icv by tail flick assay; assay type: functional; procedure, shortened: as §1
Mus musculus [12] = assay: Antinociceptive activity in i.t dosed LPS-induced ICR-CD1 mouse thermal hyperalgesia model assessed as withdrawal latency for radiant heat by tail flick assay relative to morphine; assay type: functional
Mus musculus [13] = assay: Antinociceptive activity in i.t dosed LPS-induced ICR-CD1 mouse thermal hyperalgesia model assessed as withdrawal latency for radiant heat by tail flick assay relative to TAK-220 and N-((4aS,7S,7aR,12bS)-4a,9-Dihydroxy-3-methyl-2,3,4,4a,5,6,7,7a-octahydro-1H-4,12-methanobenzofuro[3,2-e][…]-7-yl)-2-((3,7,17-trioxo-5-oxa-2,8,16-triazaoctadecan-18-yl)oxy)acetamide combination; assay type: functional
Mus musculus [14] = assay: Antinociceptive activity in i.t dosed normal ICR-CD1 mouse assessed as withdrawal latency for radiant heat by tail flick assay; assay type: functional; procedure, shortened: as §1
Mus musculus [15] = assay: Toxicity in i.t dosed LPS-induced ICR-CD1 mouse thermal hyperalgesia model at ED50 after 24 hrs; assay type: organism-based; details: in vivo, icv_or_intrathecal; procedure, shortened: as §3
Mus musculus [16] = species: Mus musculus; assay: Antinociceptive activity in LPS-induced ICR-CD1 mouse thermal hyperalgesia model assessed as withdrawal latency for radiant heat at 500 pmol i.c.v by tail flick assay; assay type: functional; procedure, shortened: as §1
Mus musculus [17] = assay: Selectivity ratio of ED50 for antinociceptive activity in i.t dosed normal ICR-CD1 mouse to ED50 for i.t dosed LPS-induced ICR-CD1 mouse thermal hyperalgesia model; assay type: functional; procedure, shortened: as §2
Mus musculus [18] = assay: Antinociceptive activity in i.t dosed complete Freund's adjuvant-induced ICR-CD1 mouse mechanical hyperalgesia model by von Frey test; assay type: functional
Mus musculus [19] = assay: Antinociceptive activity in i.t dosed LPS-induced ICR-CD1 mouse thermal hyperalgesia model assessed as withdrawal latency for radiant heat at ED50 after 24 hrs by tail flick assay; assay type: functional; procedure, shortened: as §3
Mus musculus [20] = species: Mus musculus; assay: Antinociceptive activity in normal ICR-CD1 mouse assessed as withdrawal latency for radiant heat at 500 pmol, it by tail flick assay; assay type: functional; procedure, shortened: as §1
Mus musculus [21] = assay: Antinociceptive activity in i.c.v dosed LPS-induced ICR-CD1 mouse thermal hyperalgesia model assessed as withdrawal latency for radiant heat by tail flick assay; assay type: functional; procedure, shortened: as §1
Mus musculus [22] = assay: Toxicity in i.c.v dosed ICR-CD1 mouse at ED50 after 24 hrs; assay type: organism-based; details: in vivo, icv_or_intrathecal; procedure, shortened: as §3
Mus musculus [23] = assay: Antinociceptive activity in i.c.v dosed normal ICR-CD1 mouse assessed as withdrawal latency for radiant heat by tail flick assay; assay type: functional; procedure, shortened: as §1
Mus musculus [24] = assay: Toxicity in i.c.v dosed LPS-induced ICR-CD1 mouse thermal hyperalgesia model at ED50 after 24 hrs; assay type: organism-based; details: in vivo, icv_or_intrathecal; procedure, shortened: as §3
Mus musculus [25] = assay: Antinociceptive activity in normal ICR-CD1 mouse assessed as withdrawal latency for radiant heat at 250 pmol, icv by tail flick assay; assay type: functional; procedure, shortened: as §1

Chain of C-C chemokine receptor type 5 (Homo sapiens) (P51681 whole entry, looked up): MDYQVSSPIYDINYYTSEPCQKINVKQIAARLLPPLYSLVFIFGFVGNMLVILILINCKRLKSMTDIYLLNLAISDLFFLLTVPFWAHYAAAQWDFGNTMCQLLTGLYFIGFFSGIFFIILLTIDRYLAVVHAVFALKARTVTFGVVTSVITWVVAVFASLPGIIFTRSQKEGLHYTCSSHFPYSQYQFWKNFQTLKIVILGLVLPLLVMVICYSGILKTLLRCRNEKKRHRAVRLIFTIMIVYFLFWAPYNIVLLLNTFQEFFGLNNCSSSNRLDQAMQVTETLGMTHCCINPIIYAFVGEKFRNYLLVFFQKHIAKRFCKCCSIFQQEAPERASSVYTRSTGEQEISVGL

CC(=O)N1CCC(C(=O)N(CCCN2CCC(Cc3ccc(C(N)=O)cc3)CC2)c2ccc(C)c(Cl)c2)CC1
MPE (Mus musculus [1]): 49% | Ratio ED50 (Mus musculus [2]): 1 | MPE (Mus musculus [3]): 7.6% | MPE (Mus musculus [4]): 26.2% | MPE (Mus musculus [5]): 34.2% | Ratio ED50 (Mus musculus [6]): 6.48 | Activity [7]: Active

CNC(=O)COCC(=O)N1CCC(C(=O)N(CCCN2CCC(Cc3ccc(C(N)=O)cc3)CC2)c2ccc(C)c(Cl)c2)CC1
Activity [7]: Active

Cc1ccc(N(CCCN2CCC(Cc3ccc(C(N)=O)cc3)CC2)C(=O)C2CCN(C(=O)COCC(=O)NCCCCCCCCCCNC(=O)COCC(=O)N[C@H]3CC[C@@]4(O)[C@H]5Cc6ccc(O)c7c6[C@@]4(CCN5C)[C@H]3O7)CC2)cc1Cl
ED50 (Mus musculus [8]): 0.01461 pmol | Activity (Mus musculus [9]): Non-toxic | Activity (Mus musculus [10]): inactive | MPE (Mus musculus [11]): 49.7% | fold change (FC) (Mus musculus [12]): 1500 | Selectivity Index (Mus musculus [13]): 3559 | ED50 (Mus musculus [14]): 45.75 pmol | Activity (Mus musculus [15]): Non-toxic | MPE (Mus musculus [16]): 41.1% | Selectivity Index (Mus musculus [17]): 3000

CN1CC[C@]23c4c5ccc(O)c4O[C@H]2[C@@H](O)C=C[C@H]3[C@H]1C5 [MORPHINE]
ED50 (Mus musculus [8]): 35 pmol | Ratio ED50 (Mus musculus [2]): 11 | ED50 (Mus musculus [18]): 15 pmol | ED50 (Mus musculus [14]): 27 pmol | Ratio ED50 (Mus musculus [6]): 8

Cc1ccc(N(CCCN2CCC(Cc3ccc(C(N)=O)cc3)CC2)C(=O)C2CCN(C(=O)COCC(=O)NCCCCCCCCCNC(=O)COCC(=O)N[C@H]3CC[C@@]4(O)[C@H]5Cc6ccc(O)c7c6[C@@]4(CCN5C)[C@H]3O7)CC2)cc1Cl
ED50 (Mus musculus [8]): 8.43 pmol | Activity (Mus musculus [9]): Non-toxic | MPE (Mus musculus [19]): 24% | Ratio ED50 (Mus musculus [2]): 63.98 | MPE (Mus musculus [3]): 63.1% | Selectivity Index (Mus musculus [13]): 6.2 | ED50 (Mus musculus [14]): 15.83 pmol | MPE (Mus musculus [4]): 54.5% | Ratio ED50 (Mus musculus [6]): 118.62

Cc1ccc(N(CCCN2CCC(Cc3ccc(C(N)=O)cc3)CC2)C(=O)C2CCN(C(=O)COCC(=O)NCCCCCCCCCCCCNC(=O)COCC(=O)N[C@H]3CC[C@@]4(O)[C@H]5Cc6ccc(O)c7c6[C@@]4(CCN5C)[C@H]3O7)CC2)cc1Cl
ED50 (Mus musculus [8]): 122.7 pmol | Activity (Mus musculus [9]): Toxic | Ratio ED50 (Mus musculus [2]): 2.97 | MPE (Mus musculus [3]): 55.7% | Selectivity Index (Mus musculus [13]): 0.4 | ED50 (Mus musculus [14]): 336.9 pmol | Activity (Mus musculus [15]): Toxic | MPE (Mus musculus [4]): 27.6%

CNC(=O)COCC(=O)NCCCCCCCNC(=O)COCC(=O)N1CCC(C(=O)N(CCCN2CCC(Cc3ccc(C(N)=O)cc3)CC2)c2ccc(C)c(Cl)c2)CC1
MPE (Mus musculus [20]): 28.1% | MPE (Mus musculus [11]): 43.9% | MPE (Mus musculus [1]): 32.4% | MPE (Mus musculus [3]): 51.9%

Cc1ccc(N(CCCN2CCC(Cc3ccc(C(N)=O)cc3)CC2)C(=O)C2CCN(C(=O)COCC(=O)NCCNC(=O)COCC(=O)N[C@H]3CC[C@@]4(O)[C@H]5Cc6ccc(O)c7c6[C@@]4(CCN5C)[C@H]3O7)CC2)cc1Cl
ED50 (Mus musculus [8]): 10.6 pmol | Activity (Mus musculus [9]): Non-toxic | ED50 (Mus musculus [21]): 56.41 pmol | Activity (Mus musculus [22]): Toxic | Ratio ED50 (Mus musculus [2]): 3.29 | Selectivity Index (Mus musculus [13]): 4.9 | ED50 (Mus musculus [14]): 32.34 pmol | Activity (Mus musculus [15]): Non-toxic | ED50 (Mus musculus [23]): 106.6 pmol | Ratio ED50 (Mus musculus [6]): 5.32 | Activity (Mus musculus [24]): Toxic

CNC(=O)COCC(=O)NCCCCCCCNC(=O)COCC(=O)N[C@H]1CC[C@@]2(O)[C@H]3Cc4ccc(O)c5c4[C@@]2(CCN3C)[C@H]1O5
ED50 (Mus musculus [8]): 21.29 pmol | Activity (Mus musculus [9]): Toxic | ED50 (Mus musculus [21]): 168.9 pmol | Activity (Mus musculus [22]): Toxic | Ratio ED50 (Mus musculus [2]): 0.95 | ED50 (Mus musculus [14]): 113.3 pmol | Activity (Mus musculus [15]): Toxic | ED50 (Mus musculus [23]): 108.2 pmol | Ratio ED50 (Mus musculus [6]): 7.93 | Activity (Mus musculus [24]): Toxic

Cc1ccc(N(CCCN2CCC(Cc3ccc(C(N)=O)cc3)CC2)C(=O)C2CCN(C(=O)COCC(=O)NCCCCCCCNC(=O)COCC(=O)N[C@H]3CC[C@@]4(O)[C@H]5Cc6ccc(O)c7c6[C@@]4(CCN5C)[C@H]3O7)CC2)cc1Cl
MPE (Mus musculus [25]): 35.9% | ED50 (Mus musculus [8]): 11.41 pmol | Activity (Mus musculus [9]): Toxic | ED50 (Mus musculus [21]): 692.4 pmol | Ratio ED50 (Mus musculus [2]): 1.5 | Selectivity Index (Mus musculus [13]): 4.5 | ED50 (Mus musculus [14]): 166.4 pmol | Activity (Mus musculus [15]): Non-toxic | Ratio ED50 (Mus musculus [6]): 60.68 | Activity (Mus musculus [24]): Toxic

Cc1ccc(N(CCCN2CCC(Cc3ccc(C(N)=O)cc3)CC2)C(=O)C2CCN(C(=O)COCC(=O)NCCCCCNC(=O)COCC(=O)N[C@H]3CC[C@@]4(O)[C@H]5Cc6ccc(O)c7c6[C@@]4(CCN5C)[C@H]3O7)CC2)cc1Cl
ED50 (Mus musculus [8]): 10.92 pmol | Activity (Mus musculus [9]): Toxic | ED50 (Mus musculus [21]): 187.1 pmol | Activity (Mus musculus [22]): Toxic | Ratio ED50 (Mus musculus [2]): 3.14 | Selectivity Index (Mus musculus [13]): 4.8 | ED50 (Mus musculus [14]): 370.6 pmol | Activity (Mus musculus [15]): Non-toxic | ED50 (Mus musculus [23]): 358.2 pmol | Ratio ED50 (Mus musculus [6]): 6.38 | Activity (Mus musculus [24]): Toxic

Reference: ChEMBL document CHEMBL3632509, “Inhibition of Inflammatory and Neuropathic Pain by Targeting a Mu Opioid Receptor/Chemokine Receptor5 Heteromer (MOR-CCR5)” (J Med Chem, 2015)
